# Bioassay records: PubChem, several laboratories
# Most compounds without a hit are left out; they make up all but 1% or so of the library.
# CHOP UPR activ – activators of apoptotic arm of unfolded protein response (CHOP); 0.34% of 330,000 active; AID 449763; CHO-CHOP luciferase reporter, UPR activation, luminescence; percent of tunicamycin response over DMSO baseline; activation, % at 10 µM;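 active = at 10 µM dose, activation of 40% or more, normalized to positive control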;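 note: 100% = tunicamycin at 10 µg/mL and 0% = DMSO alone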
#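 measured by = luciferase luminescence | assay system = CHO-CHOP cells, stable luciferase reporter of PERK-eIF2a-CHOP signalling | amount = 500 reporter cells seeded per well | timing = 6 h compound exposure at 37 °C after overnight seeding | controls = positive tunicamycin 10 µg/mL, negative DMSO alone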
# T cell HTS – T cell immune modulation candidate; 2C CD8+ T cell-vesicle binding, flow cytometry; active compounds read low; response (vesicle binding), % at 7 µM; 0.068% of 330,000 active; AID 2052;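 active = response, share of CD8 T cells binding vesicles, and their 90th percentile fluorescence all below set limits, cut at about 80% in these data, passing the limit was not always enough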;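 note: values below 100% mean blocked vesicle binding to the CD8+ T cells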
#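 incubation = binding step 1.5 h, 37 °C, antibody labelling 20 min, ice | test system = 2C mouse CD8+ T cells | read-out basis = percent CD8+ FL2 mean versus row control | controls = Peptide-free naked vesicles (low) and QL9 vesicles with 0.7% DMSO vehicle (high) | detection = flow cytometry of vesicle-bound cells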
# XBP1 UPR activ – adaptive UPR (XBP1) activation. activation, % at 20 µM. CHO-XBP1 luciferase reporter, IRE1-XBP1 UPR activation, luminescence; percent of tunicamycin response, DMSO as zero. 0.33% of 330,000 active;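 active = versus positive control, 20 µM dose yields 30% or more activation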;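 note: 100% = tunicamycin at 10 µg/mL and 0% = DMSO only wells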
#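 Material: CHO cell line with stable XBP1 luciferase reporter; schedule: 16-18 h cell attachment at 37 °C, then 6 h compound exposure; signal: glow luminescence from Steady-Glo reagent; medium: serum-containing F12 medium, 10% FBS; benchmarks: tunicamycin 10 µg/mL and vehicle-only wells; read-out: percent activation relative to tunicamycin reference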
# B2AR ag – agonists of human beta-2 adrenergic receptor inducing internalization. Am2.2-beta2AR cells, FAP receptor internalization, flow cytometry. response, % (concentration not given with the values). 0.43% of 340,000 active. AID 504454;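 active = response above a set limit, near 3 SD of response in nonfluorescent compounds, cut at about 42% in these data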
# Target sequence (P07550 whole entry, looked up): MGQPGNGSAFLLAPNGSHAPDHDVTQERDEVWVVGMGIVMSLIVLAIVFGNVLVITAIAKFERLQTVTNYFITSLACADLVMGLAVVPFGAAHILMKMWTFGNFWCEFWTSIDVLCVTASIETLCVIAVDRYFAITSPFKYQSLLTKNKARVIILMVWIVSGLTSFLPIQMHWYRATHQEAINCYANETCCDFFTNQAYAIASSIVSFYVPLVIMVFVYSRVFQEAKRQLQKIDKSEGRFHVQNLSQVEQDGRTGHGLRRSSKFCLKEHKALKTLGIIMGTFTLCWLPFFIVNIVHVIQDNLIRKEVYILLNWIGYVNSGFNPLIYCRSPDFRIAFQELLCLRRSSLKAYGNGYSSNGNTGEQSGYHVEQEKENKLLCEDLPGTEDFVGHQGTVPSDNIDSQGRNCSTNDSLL
# An asterisk follows results filed as active; i = inactive; nt = no result shown.
SMILES,CHOP UPR activ,T cell HTS,XBP1 UPR activ,B2AR ag
Cc1cc(N)c2cc(NC(=O)/C=C/c3ccccc3Cl)ccc2n1,13,289,6,73*
CCCNS(=O)(=O)/C=C/c1ccccc1,1,190,-1,-3
O=C(N/N=C/c1ccc(OCc2ccccc2)cc1)c1cccs1,4,78*,4,7
Cc1ccc(C)c(CSc2nnc(-c3cccs3)n2Cc2ccco2)c1,-1,460,1,67*
Cc1ccc(NC(=O)C2CC(=O)OC23CCOC(C)(C)C3)cc1 (stereo unspecified),3,430,0,-2
COC(=O)CCC(=O)NC(=S)Nc1ccc(S(=O)(=O)Nc2cc(OC)nc(OC)n2)cc1,-1,449,-1,-3
COc1ccc(/C=N/NC(=O)Nc2nonc2N)cc1,4,316,0,-5
CCOc1ccc(/C=N\NC(=O)CC(=O)NCCc2ccccc2)cc1,-1,366,-4,-2
O=C(COc1ccccc1F)NCC(c1ccco1)N1CCCC1 (stereo unspecified),-1,50*,-5,7
Cc1nc2c(Br)cc(Br)cc2cc1O,0,322,-1,57*
COC(=O)c1cc2ccc(OC)c(OC)c2c(=O)s1,0,459,-3,50*
CC(=O)Nc1ccc2c(c1)Cc1cc(N3C(=O)C=CC3=O)ccc1-2,nt,nt,nt,44*
c1ccc(-c2nnc(SCc3nc4ccccc4[nH]3)n2Cc2ccco2)nc1,-1,475,1,-9
COc1ccc(/C=C2/C(=O)N(c3ccccc3)N=C2C)cc1Br,1,327,0,76*
Cc1ccc(N(Cc2cc3ccc(C)cc3[nH]c2=O)C(=O)c2ccco2)c(C)c1,0,356,0,-6
OCc1ccc(O)c2ncccc12,1,228,-2,7
Cc1csc(NC(=O)CSc2nc3[nH]c(=O)cc(O)c3s2)n1,nt,nt,nt,93*
O=C(Nc1ccc(S(=O)(=O)Nc2nccs2)cc1)c1nn(-c2ccccc2)ccc1=O,-3,240,-5,58*
O=C(CNCc1ccc(F)cc1)Nc1ccc(S(=O)(=O)N2CCOCC2)cc1,1,221,2,5
Cc1c(C(=O)NCCN2C(=O)S/C(=C\c3cccnc3)C2=O)cccc1[N+](=O)[O-],-1,19*,-1,-2
COCCn1c(=N)c(C(=O)NCCc2ccccc2)cc2c(=O)n3cccc(C)c3nc21,-2,853,-4,-10
Cc1ccc(-c2cc(C(=O)Nc3sc4c(c3C(=O)NCc3ccco3)CCC4)[nH]n2)c(O)c1,1,i,16,0
O=c1cc(CN2CCN(Cc3ccccc3)CC2)c2ccc(O)c(O)c2o1,4,206,63*,11
CCCN(Cc1ccccc1)C(=S)Nc1ccc(C(C)=O)cc1,2,493,-1,-3
CCCC(=O)Nc1ccc(Cl)c(NC(=O)c2cccnc2)c1,1,0.0*,-4,20
SMILES,CHOP UPR activ,T cell HTS,XBP1 UPR activ,B2AR ag
COc1cccc(OCCNc2cc(Cl)ccc2[N+](=O)[O-])c1,4,166,2,-5
Cc1ccc(/C=N/Nc2nncc(-c3ccccc3)n2)o1,3,304,-3,-13
O=C(O)c1ccccc1NC(=O)C(Cc1ccccc1)N1C(=O)c2ccccc2C1=O (stereo unspecified),0,244,-4,3
O=C(O)CCCN1C(=O)/C(=C\c2ccc(-c3nc4ccccc4s3)o2)SC1=S,4,279,5,53*
Cc1cc(=O)c2cc3nc(-c4cccnc4)oc3c(Br)c2o1,7,0.0*,6,nt
N#Cc1c([N+](=O)[O-])cc([N+](=O)[O-])cc1S(=O)(=O)Cc1ccccc1,-10,324,-9,94*
O=C(CSc1nnc(SCc2ccc(Cl)cc2)s1)N/N=C/c1ccc(Cl)cc1Cl,3,142,70*,-5
CCOC(=O)N/N=C/c1cn(CCCOc2ccc(C)cc2)c2ccccc12,2,203,0,71*
Cc1cccc(CS(=O)(=O)c2nnc([C@H](Cc3ccccc3)NC(=O)OC(C)(C)C)o2)c1,29,312,-7,61*
COCCCNC(=O)C(C#N)c1nc2ccccc2nc1N1CCN(Cc2ccccc2)CC1 (stereo unspecified),nt,nt,nt,-4
Cc1ccc(C(=O)N2CCN(c3ccc(NC(=S)NC(=O)Cc4ccccc4)cc3)CC2)cc1,6,0,1,0
Cc1ccc(NC(=O)C2=C(c3ccccc3)S(=O)(=O)CCS2(=O)=O)cc1,-10,121,-8,53*
COc1cccc(-c2cc(C(=O)Nc3c(C)n(C)n(-c4ccccc4)c3=O)no2)c1,2,402,1,0
Cc1cc(C)c(C)c(OC(=O)c2sc(Cl)nc2C)c1,5,237,-1,92*
O=C(CC1SC(N2CCCCC2)=NC1=O)Nc1ccc(C(=O)NCCc2ccc(F)cc2)cc1 (stereo unspecified),1,407,0,1
COc1ccc(/C=N\NC(=O)c2ccccc2[N+](=O)[O-])cc1COc1c(F)c(F)c(F)c(F)c1F,3,0,-6,53*
COc1ccccc1CCNC(C)CCc1ccc(O)cc1 (stereo unspecified),1,337,-3,2
CC(=O)Nc1ccc(S(=O)(=O)Nc2cccc3cccnc23)cc1,-1,206,0,-1
O=C(N/N=C/c1ccc(O)cc1O)NC12CC3CC(CC(C3)C1)C2,4,210,6,44*
CCc1ccc(-c2ccc(C(=O)O)cc2)nc1,2,33*,-2,8
Cc1cc(C(=O)NC(C)C2CCCO2)no1 (stereo unspecified),-1,836,-1,-5
Cc1ccc(S(=O)(=O)NC(Cc2ccccc2)C(=O)NN)cc1 (stereo unspecified),-2,150,-6,1
S=C(Nc1ccccc1Cl)N1CCCC1,-1,303,4,3
Cc1[nH]nc2c1C(c1cnn(C)c1)C(C#N)=C(N)O2 (stereo unspecified),-2,59*,-3,-2
COc1ccc(NC(=O)CCNS(=O)(=O)c2ccc3c(c2)CCC(=O)N3)cc1,-1,520,3,-2
CN(C)S(=O)(=O)c1ccc(NC(=O)c2ccc([N+](=O)[O-])cc2)cc1,1,0.0*,-2,-3
CCOC(=O)c1c(O)c2cc(Cl)ccc2n(CC)c1=O,0,58*,0,2
O=C(O)C1CCC(Cn2c(SCc3cc(=O)n4cc(Cl)ccc4n3)nc3ccsc3c2=O)CC1 (stereo unspecified),0,25*,10,-3
O=C1[C@@H]2C3C=CC(O3)[C@@H]2C(=O)N1c1ccccc1,0,580,2,nt
Cn1cnnc1SCc1ccc(C(=O)N=Nc2c(O)n(Cc3ccc(Cl)cc3)c3ccccc23)cc1,10,351,17,7
